# mABHD4 FP = ABHD4 inhibitors, primary screen, biochemical, fluorescence polarization, mouse; actives 0.54% (n = 370,000); inhibition, % at 8.92 µM; purified mABHD4, FP-Rh probe fluorescence polarization;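 active means inhibition exceeding the mean over every tested compound plus 3 SD, cut at about 30% in these data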;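 further: 0% = plate median of compound wells and 100% = S159A mutant with DMSO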
#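 Test system: mABHD4 protein | Buffer or medium: HEPES pH 7.0 buffer, 150 mM NaCl, 0.01% Pluronic F-127 | Probe or stimulus: FP-Rh fluorescent activity-based probe, added after compound pre-incubation | Timing: Pre-incubation 45 min, probe exposure 60 min, at 25 °C | Technique: Fluorescence polarization, excitation 525 nm, emission 598 nm, BODIPY TMR filters | Repeats: Single well per compound (singlicate)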
# PAFAH2 FP inh = PAFAH2 enzyme inhibitors, primary screen, biochemical, fluorescence polarization, human; Platelet-activating factor acetylhydrolase 2, cytoplasmic (Homo sapiens), Q99487; recombinant PAFAH2, FP-rhodamine activity probe; inhibition, % at 3.39 µM; actives 0.99% (n = 340,000);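 active means inhibition above the mean over all tested compounds plus 3 SD, cut at about 30% in these data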;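 further: inhibitors block probe labeling of enzyme so polarization drops; 0% = enzyme with DMSO and 100% = wells lacking PAFAH2 protein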
# pPAFAH inh = pPAFAH enzyme inhibitors, primary screen, biochemical, fluorescence polarization, human | Platelet-activating factor acetylhydrolase (Homo sapiens), Q13093 | recombinant pPAFAH, FP-rhodamine probe fluorescence polarization | actives 1.5% (n = 330,000) | inhibition, % at 3.39 µM;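 active means inhibition above the mean inhibition across the screen plus 3 SD, cut at about 25% in these data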;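 further: inhibitors block binding of the rhodamine activity-based probe so polarization drops; 0% = enzyme with DMSO and 100% = wells lacking pPAFAH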
# PAFAH1B2 inh = PAFAH1B2 enzyme inhibitors, primary screen, biochemical, fluorescence polarization, human. Platelet-activating factor acetylhydrolase IB subunit alpha2 (Homo sapiens), P68402. recombinant PAFAH1B2, FP-rhodamine activity probe. inhibition, % at 3.39 µM. actives 1.2% (n = 340,000). AID 492953, 2010;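 active means inhibition above the mean of all tested compounds plus 3 SD, cut at about 24% in these data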;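 further: 0% = enzyme with DMSO and 100% = wells lacking PAFAH1B2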
# Target sequence (P68402 whole entry, looked up): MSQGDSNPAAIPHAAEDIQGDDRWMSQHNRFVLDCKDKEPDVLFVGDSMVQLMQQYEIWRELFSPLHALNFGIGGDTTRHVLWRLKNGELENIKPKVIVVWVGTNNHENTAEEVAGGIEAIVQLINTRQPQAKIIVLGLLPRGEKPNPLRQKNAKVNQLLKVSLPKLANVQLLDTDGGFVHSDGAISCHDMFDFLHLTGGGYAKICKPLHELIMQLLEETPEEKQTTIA
# PAFAH1B3 inh = PAFAH1B3 enzyme inhibitors, primary screen, biochemical, fluorescence polarization, human | Platelet-activating factor acetylhydrolase IB subunit alpha1 (Homo sapiens), Q15102 | recombinant PAFAH1B3, FP-rhodamine probe | inhibition, % at 3.39 µM | actives 0.28% (n = 340,000) | AID 492972, 2010;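 active means inhibition above the screen-wide average of all tested compounds plus 3 SD, cut at about 25% in these data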;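 further: 0% = enzyme with DMSO only and 100% = wells lacking PAFAH1B3 protein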
# Target sequence (Q15102 whole entry, looked up): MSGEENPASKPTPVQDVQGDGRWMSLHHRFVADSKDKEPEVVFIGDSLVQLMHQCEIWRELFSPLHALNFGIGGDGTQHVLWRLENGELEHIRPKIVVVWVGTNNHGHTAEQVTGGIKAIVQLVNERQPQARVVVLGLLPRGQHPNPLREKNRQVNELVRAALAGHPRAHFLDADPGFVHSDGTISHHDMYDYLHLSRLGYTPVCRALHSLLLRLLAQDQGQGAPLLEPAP
# HTRA1 inhibitor = HTRA1 serine protease inhibitors, primary screen, biochemical, fluorescence polarization, HTS. Q92743. recombinant HTRA1, FP-rhodamine activity-based probe. inhibition, % at 5.96 µM. actives 0.5% (n = 340,000); in the data active means inhibition above about 36%;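 further: 0% = enzyme with DMSO and 100% = wells lacking enzyme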
# Numbers without * were called inactive; x = no result shown; ! = not active in a repeat. An excerpt weighted towards active compounds, which were near 2.8% of everything screened.
SMILES,mABHD4 FP,PAFAH2 FP inh,pPAFAH inh,PAFAH1B2 inh,PAFAH1B3 inh,HTRA1 inhibitor
CCC(C)Nc1nc(-c2ccc3c(c2)NC(=O)CO3)cs1 (configuration not stated),-15,3,25*,0,1,6
COc1ccccc1CNC(=O)COC(=O)c1cc(C)nc2ccccc12,0,-3,-4,5,4,-13
O=C(OCc1ccc(CSc2nnc(-c3cccc4ccccc34)o2)cc1)c1ccc(F)cc1,2,x,x,x,x,x
CC1CCCN(CC(=O)Nc2ccc(S(=O)(=O)N3CCCCC3)cc2)C1 (configuration not stated),4,-4,-3,3,2,-1
COc1cccc(OCC(=O)NCC2CCCO2)c1 (configuration not stated),-1,4,3,7,12,2
Cn1c(NCCN2CCOCC2)nc2c1c(=O)n(Cc1cccc(Cl)c1)c(=O)n2C,4,3,5,28*,-1,1
CNC(=O)NC(=O)C(C)OC(=O)c1ccc(Cl)c(S(=O)(=O)Nc2ccc(F)cc2)c1 (configuration not stated),0,-4,29*,-4,0,-11
C[C@H](CO)N1C[C@H](C)[C@@H](CN(C)C(=O)Nc2ccc(C(F)(F)F)cc2)Oc2c(NC(=O)Nc3ccc(C(F)(F)F)cc3)cccc2C1=O,-83,-51,-15,51*,-41,-111
O=C(Nc1cccc(S(=O)(=O)N2CCOCC2)c1)c1c2c(nc3ccccc13)CCC2,1,-4,27*,-1,2,10
COc1cc(/C=C/C(=O)c2ccccc2)cc(OC)c1OC,-8,x,x,x,x,x
CCOC(=O)CC[C@@]1(C(=O)OCC)C[C@@H](CC(=O)NCc2ccc(C)o2)C(=O)N2CCCC=C21,2,x,x,x,x,x
O=C(CCSCc1ccc(Cl)cc1)NC1CCCC1,-10,-2,4,27*,1,4
Cc1ccc(CNS(=O)(=O)c2ccc3c(c2)NC(=O)CO3)cc1,9,-9,3,26*,10,6
CO[C@H]([C@H](C)/C=C/N(C)C=O)[C@@H](C)C(=O)CC[C@H](C)[C@H](O)[C@H](C)[C@H]1OC(=O)/C=C/C(C)=C/C[C@H](O)C[C@@H]2C=CC[C@@H](C[C@H](OC)C(C)(O)[C@@H](OC)C[C@@H](OC)[C@@H]1C)O2 (some centres not stated),1,x,x,x,x,x
CN1C(=O)c2cc(NS(=O)(=O)c3cccc(F)c3)ccc2OC[C@@H]2O[C@H](CC(=O)O)CC[C@H]21,-3,x,x,x,x,x
O=C1NC(=S)N/C1=C/c1cccn1-c1ccc([N+](=O)[O-])cc1,13,1,32*,9,5,13
CCOc1ccc(Br)cc1S(=O)(=O)Nc1ccc(C(=O)Nc2ccccc2OC)cc1,-34,-4,29*,-1,-6,-54
CC(CS(=O)(=O)c1ccc2c(c1)NC(=O)CS2)C(=O)N1CCN(c2cccc(Cl)c2)CC1 (configuration not stated),4,-2,25*,-1,0,-12
COC(=O)c1cc(S(=O)(=O)N2CCOCC2)c(Cl)cc1N1CCOCC1,-2,2,4,0,2,2
COc1ccc(O)c(C(c2c(C)[nH][nH]c2=O)c2c(C)[nH][nH]c2=O)c1,11,11,4,27*,38*,23
O=C(C=C1SCCS1)/C=C/c1ccco1,8,8,25*,4,8,-3
COc1ccc(N(CC(=O)NCCSc2ccc(C)cc2)S(=O)(=O)c2ccccc2)c(OC)c1,1,-18,8,27*,6,-27
COc1cc(C2Nc3ccc4ncccc4c3C3=C2C(=O)CCC3)cc(OC)c1O (configuration not stated),4,3,7,0,8,15
COc1cc(C(c2c(C)[nH][nH]c2=O)c2c(C)[nH][nH]c2=O)ccc1OCc1ccc([N+](=O)[O-])cc1,4,1,11,26*,8,-1
CC(C)CC(=NNC(=O)c1ccncc1)c1cc(Cl)ccc1O,9,-9,x,29*,8,-3
SMILES,mABHD4 FP,PAFAH2 FP inh,pPAFAH inh,PAFAH1B2 inh,PAFAH1B3 inh,HTRA1 inhibitor
C[C@@H]1CN([C@H](C)CO)C(=O)c2cc(NC(=O)Nc3ccc(C(F)(F)F)cc3)ccc2O[C@H]1CN(C)C(=O)Nc1ccc(F)cc1,-132,-104,x,-32,-66,-112
COc1cccc(Nc2ccc(N3CCCCC3)cc2)c1OC,21,-4,10,3,1,17
COCCN=c1scc(-c2cccs2)n1/N=C(\C)c1ccco1,0,-1,6,-3,-3,-15
CN=c1scc(-c2cccs2)n1/N=C/c1ccccc1O,3,1,6,5,6,-6
OCC[C@H]1C[C@H](O)[C@@H](O)[C@]2(OCCc3ccccc32)O1,-8,7,26*,0,7,-2
Nc1ccc2nc(-c3ccccn3)[nH]c2c1,11,1,10,-3,11,27
Cc1ccc(S(=O)(=O)Nc2cc(C)c(O)c(S(=O)(=O)c3ccc(C)cc3)c2)cc1,-6,17,5,34*,8,-8
O=C(COC(=O)CCNS(=O)(=O)c1ccc(Cl)cc1)NCc1ccco1,2,3,27*,14,2,1
COc1ccc(S[C@]2(C(=O)N3CCOCC3)CC(=O)N(c3ccc(C#N)cc3)[C@@H]2c2ccc(OC)cc2)cc1,-3,x,x,x,x,x
O=C1CSC(c2ccccc2O)N1Cc1ccccc1 (configuration not stated),-9,-5,6,25*,7,-7
CCOC(=O)C1CCN(c2cc3c(cc2NC(=O)c2ccccc2OCC)n(C)c(=O)n3C)CC1,-5,13,31*,7,5,6
COC(=O)[C@]12C[C@H](CC(=O)NCCC(C)C)C(=O)N(CCc3ccc(OC)c(OC)c3)C1=C[C@H](C1CCCC1)O[C@@H]2C,0,x,x,x,x,x
COC(=O)[C@]12C[C@H](CC(=O)N3CCC(c4ccccc4)CC3)C(=O)N(Cc3cccc4ccccc34)C1=C[C@H](C(C)(C)C)O[C@@H]2C,-2,x,x,x,x,x
Cc1ccc(C(c2nnnn2Cc2ccccc2)N2CCN(Cc3ccccc3)CC2)cc1 (configuration not stated),2,0,-2,31*,1,-26
N#CC1(C#N)COC23CCCCC2C1(C#N)C(=N)O3 (configuration not stated),17,35*,9,18,18,13
O=C(COc1ccccc1)Nc1ccccc1F,4,2,4,3,10,4
Cc1ccccc1NC(=O)c1ccco1,1,-6,-2,4,5,10
Cc1ccc(Cl)cc1NC1=C/C(=N\S(=O)(=O)c2cccs2)c2ccccc2C1=O,22,31*,25*,28*!,58*,40*!
